Assay outcomes deposited in PubChem by Sanford-Burnham Center for Chemical Genomics.
CCR6 antagonist: blocks CCL20-driven beta-arrestin recruitment at human CCR6; inhibition, % at 20 µM; 340,000 tested, 0.49% active; CHO-K1 CCR6 PathHunter beta-arrestin, luminescence, CCL20-stimulated;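 active = compounds whose inhibition of the agonist-driven luminescence signal at 20 µM reaches about 50%, limit read from the data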;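 note: cells stimulated with CCL20 at 14 nM final; plate controls were DMSO with CCL20 for no effect and DMSO without agonist for full effect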
Target sequence (P51684 whole entry, looked up): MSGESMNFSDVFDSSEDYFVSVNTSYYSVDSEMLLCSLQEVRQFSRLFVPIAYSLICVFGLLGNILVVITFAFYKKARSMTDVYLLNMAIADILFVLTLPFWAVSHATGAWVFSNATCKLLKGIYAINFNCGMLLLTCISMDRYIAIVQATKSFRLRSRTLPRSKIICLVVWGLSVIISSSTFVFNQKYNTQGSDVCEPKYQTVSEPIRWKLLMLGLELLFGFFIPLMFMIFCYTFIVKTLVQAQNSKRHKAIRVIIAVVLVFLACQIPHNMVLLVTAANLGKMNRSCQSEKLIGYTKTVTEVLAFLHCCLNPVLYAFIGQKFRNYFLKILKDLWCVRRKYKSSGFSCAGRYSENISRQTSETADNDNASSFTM
APJ agonist: APJ receptor agonism. P35414. AID 2520. activation, % at 20 µM. 330,000 tested, 0.11% active. CHO-K1 APJ PathHunter beta-arrestin, luminescence; 0% DMSO wells, 100% apelin;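 active = activation more than six SD over the plate average, tested at 20 µM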;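 note: 0% = DMSO alone and 100% = apelin-13 at 10 nM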
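Incubation: overnight seeding, 90 min compound at 25 °C, 1 h detection; test system: PathHunter CHO-K1 APJ (AGTRL-1) beta-arrestin reporter cells; amount: 1000 cells/well; doses: one dose, 20 µM compound, 1% DMSO; measured by: beta-gal luminescence; measure: agonist-driven arrestin binding to APJ; benchmarks: negative DMSO alone, positive Apelin-13 at 10 nM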
APJ antag: blocks the human apelin receptor APJ; P35414; 330,000 tested, 0.32% active; inhibition, % at 20 µM; AID 2521; CHO-K1 APJ beta-arrestin complementation, luminescence;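 active = inhibition above about 40% at 20 µM, limit read from the data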;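 note: cells challenged with 10 nM apelin-13 agonist together with compound; plate controls were apelin-13 plus DMSO wells for no effect and DMSO wells lacking apelin-13 for full effect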
EBI2 block: EBI2 (human) antagonism; 360,000 tested, 0.81% active; inhibition, % at 5 µM; EBI2 beta-arrestin recruitment, luminescence, 7a,25-OHC stimulated; AID 651636; in the data active = inhibition above about 38%;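 note: enzyme fragment complementation signal reports receptor beta-arrestin coupling in cells; 0% = agonist plus DMSO wells and 100% = wells without agonist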
CXCR6 block: inhibitors of human CXCR6 receptor. O00574. CHO-K1 PathHunter CXCR6 beta-arrestin, luminescence. inhibition, % at 20 µM. 360,000 tested, 0.36% active. AID 602244; in the data active = inhibition above about 34%, passing the limit was not always enough;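 note: antagonist mode with CXCL16 agonist at 10 nM final; 0% = 10 nM CXCL16 with DMSO and 100% = unstimulated wells without agonist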
APJ ag confirm: APJ receptor agonism confirmation; 310 tested, 10% active; shares compounds with APJ agonist; CHO-K1 APJ PathHunter beta-arrestin, luminescence; activation, % at 20 µM;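 active = activation above 40%, taking the highest of four retests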;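 note: plate controls were DMSO wells for no effect and apelin-13 at 10 nM for full effect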
APJ antag confirm: confirmation of human APJ apelin receptor antagonists. 950 tested, 66% active. APJ beta-arrestin recruitment, luminescence, antagonist mode. AID 2766. shares compounds with APJ antag. inhibition, % at 20 µM; in the data active = inhibition above about 50%
* marks the source's active call; other numbers are inactive results; nt = no result shown; ! = repeats disagree. This is a sample that favours compounds with a hit; in the whole collection about 1.5% have one here.

SMILES	CCR6 antagonist	APJ agonist	APJ antag	EBI2 block	CXCR6 block	others
O=C(COc1ccccc1)N1CCN(C2CC3CCC2C3)CC1 (stereo unspecified)	12	-4	-6	37	-5
CC(=O)C1CCC2C3CC(O)C4CC(O)CCC4(C)C3CCC12C (stereo unspecified)	4	nt	nt	2	2
COC(=O)C1=C(c2ccccc2OCc2ccccc2)C[C@@H]2CC[C@H]1N2C(=O)NCCOc1ccc(OC)cc1	14	-4	2	51*	15
CCCCn1c(NC(=O)c2ccco2)c(C(=O)OCC)c2nc3ccccc3nc21	58*	-22	64*	18	21	APJ antag confirm=55*
O=C(Nc1ccc2ccccc2c1)N1C[C@H]2C[C@@H](C1)c1cccc(=O)n1C2	-7	-2	-15	-7	-16
CCn1c(O)c(C(=O)CC2NCCc3ccccc32)c(=O)n(CC)c1=S (stereo unspecified)	-10	5	12	-9	-13
CCn1nc(-c2cccs2)nc2c(=O)n(C)c(=O)nc1-2	100*	nt	nt	26	13
Cc1ccccc1-[n+]1c(-c2ccccc2)cc(-c2ccccc2)cc1-c1ccccc1	16	8	6	8	-10
CC12CCCCC1=NC(c1ccc(Br)cc1)N2O (stereo unspecified)	55*	-12	51*	-6	34	APJ antag confirm=39
O=[N+]([O-])/C=C/c1c(Cl)cccc1Cl	105*	nt	nt	-24	100*
NC(N)=N/N=C/c1cn(-c2ccccc2)nc1-c1cccs1	3	11*	-40	-16	-18
COc1cc(/C=C(/C)[N+](=O)[O-])ccc1OCc1ccccc1Cl	61*	5	28	72*	50*
CC1CN=C(Nc2ccc(F)c(Cl)c2)S1 (stereo unspecified)	-1	4	8	0	-5
CCCCn1c(N)c(C(=O)NCc2cccs2)c2nc3ccccc3nc21	6	-9	49*	15	1	APJ antag confirm=6
CCCCCn1c(N)c(C(=O)NCc2cccs2)c2nc3ccccc3nc21	12	-7	45*	nt	nt	APJ antag confirm=47
CN(C)c1ccc(/C=C/c2cc[n+](C)c3ccccc23)cc1	54*!	nt	nt	4	36
CN(CC=CCN(C)P(=S)(N1CC1)N1CC1)P(=S)(N1CC1)N1CC1	11	nt	nt	2	-8
Cc1ccc(/C=C2\C(=O)NC(=S)N(c3ccc(F)cc3)C2=O)s1	38	1	2	3	20
C[n+]1ccc(-c2ccccc2)c2ccccc21	11	0	-14	-6	-3
Cn1c(O)c(C=NCCCCCCCCCCC(=O)O)c(=O)n(C)c1=O	-4	-3	1	-4	6
CCOC(=O)[C@]12Cc3cc(C)ccc3[C@H]1N(C1CCCCC1)C(=O)c1cc(OC)ccc12	nt	nt	nt	76*	26
CCOC(=O)C1(c2ccccc2)CCN(CCC(=O)Nc2ccc(C(=O)OC)cc2)CC1	14	-2	10	13	2
O=[N+]([O-])c1cccc(CN2CCN(Cc3ccc(Cl)cc3)CC2)c1	11	-3	14	3	-9
O=C(c1cc2c(s1)-c1ccccc1OC2)N1CCC2(CC1)OCCO2	8	-5	-6	88*	0
Cc1ncc(C(=O)O)n1C(C)c1ccccc1 (stereo unspecified)	nt	nt	nt	-2	3
SMILES	CCR6 antagonist	APJ agonist	APJ antag	EBI2 block	CXCR6 block	others
ON1C2CCCCC2N(O)C1c1ccccc1 (stereo unspecified)	67*	-15	33	-1	34
CCN1/C(=C\C=C\C2=[N+](CC)c3ccccc3C2(C)C)C(C)(C)c2ccccc21	61*	-18	54*	6	63*	APJ antag confirm=106*
O=C(c1cc2cc(F)ccc2[nH]1)N1CCC2(CC1)OCCO2	4	4	-53	41	-4
CN(C)c1ccc(/C=C/C=C/c2sc3ccccc3[n+]2C)cc1	32	-3	2	0	20
C=C1C(=O)O[C@@H]2C[C@@H](C)[C@@H]3C=CC(=O)[C@@]3(C)[C@@H](O)[C@H]12	45	-9	47*	57*	31	APJ antag confirm=69*
CCN(CC)c1ccc(/C=C/[N+](=O)[O-])cc1	44	2	35	0	40*
N/C(=N\[N+](=O)[O-])N1CCN(C(=O)Oc2ccccc2)CC1	-4	0	9	-3	-6
Cc1noc(C)c1CC(=O)N1CCCC(N2CCN(c3ccccc3F)CC2)C1 (stereo unspecified)	-4	2	5	-5	2
CCn1c(O)c(N=Nc2ccc(S(=O)(=O)N3CCOCC3)cc2)c(=O)n(CC)c1=S	29	-5	56*	18	23	APJ antag confirm=55*
CC(C)CCn1c(N)c(C(=O)OCC2CCCO2)c2nc3ccccc3nc21 (stereo unspecified)	14	-4	50*	7	23	APJ antag confirm=53*
CN1Cc2cccnc2N(C)Cc2cc(Cl)ccc21	14	-3	14	-1	10
COC(=O)C1=C(c2ccccc2OCc2ccccc2)C[C@@H]2CC[C@H]1N2C(=O)NCc1ccc(N(C)C)cc1	17	-2	5	5	10
COc1ccc(CN2C(=O)NC(=O)/C(=C\c3ccco3)C2=O)cc1	15	18*	5	0	-16	APJ ag confirm=13
CN1C[C@H](CO)C=C2c3cccc4[nH]cc(c34)C[C@H]21	3	17*	-127	-5	-8	APJ ag confirm=-4
CCOc1ccc2nc(N=Nc3c(O)[nH]c(=S)[nH]c3=O)sc2c1	50*	-6	56*	11	29
O=C1NC(=O)N(Cc2ccco2)C(=O)/C1=C/c1ccc(-c2cccc([N+](=O)[O-])c2)o1	65*	-4	24	24	35
CCOC(=O)[C@]12Cc3cc(C)ccc3[C@H]1N(CCC(=O)OC)C(=O)c1ccccc12	nt	nt	nt	-4	7
CCN(CC)c1ccccc1	2	-2	2	1	3
CCCCn1c(NS(=O)(=O)c2ccc(C)cc2)c(C(=O)OCC)c2nc3ccccc3nc21	59*	-14	65*	4	-3	APJ antag confirm=-4
COc1cccc(OCC(=O)N2CCN(C)CC2)c1	-2	-2	-9	-4	4
COc1ccc(-n2c(O)c(C(C)=NCCCn3ccnc3)c(=O)[nH]c2=O)cc1	-6	0	17	-2	-2
CC1=CC2/C=C(\C)CCC(O)C(O)/C=C/C(=O)C23C(=O)NC(CC(C)C)C3C1C (stereo unspecified)	33	-1	19	47*	29
